Hits are enriched below; roughly 1.5% of the tested compounds scored in any of these assays.
Platelet DG rel – platelet dense granule release activity; human platelet-rich plasma, SFLLRN dense granule ATP release, luminescence; inhibition, %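 (compounds screened at 7.5 µM in platelet-rich plasma)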; 300,000 tested, 0.22% active;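 active means mean replicate score, as percent of positive control, at or above 50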
H9c2 TAG inh – triacylglycerol accumulation inhibition; H9c2 cells, Nile Red lipid (TAG) fluorescence; cells loaded with 200 µM oleic acid; inhibition, % at 12.5 µM; 230,000 tested, 0.66% active; AID 651582;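 active means pattern-corrected inhibition of lipid staining of at least 50% with the nuclear-stain viability signal not falling by more than 50%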;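 further: 0% = DMSO wells and 100% = triacsin C control wells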
STAT3 blocker – inhibitors of IL-6 induced STAT3 signaling. U3A cells, IL-6 STAT3-luciferase reporter, luminescence; host cell line lacks STAT1. inhibition, % at 5.5 µM. 190,000 tested, 0.89% active;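 active means inhibition above the mean inhibition across all screened compounds plus 3 SD, cut at about 44% in these data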;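 further: 0% = DMSO only wells and 100% = 100 µM nifuroxazide control wells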
PPC-1+TRAIL kill – kills PPC-1 cancer cells in the presence of TRAIL | cell killing (% activity), % at 4 µM or 5 µM | PPC-1 cells + TRAIL, ATPLite viability luminescence | 220,000 tested, 0.41% active;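 active means cell killing above 50% in the first pass at 4 µM, then a duplicate retest at 5 µM averaging 50% or more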;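 further: plate controls were cells with TRAIL plus DMSO for no effect and medium-only wells lacking cells for full effect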
Hep lipid drop – hepatic lipid droplet formation modulation; AML12 mouse hepatocytes, oleate lipid droplets, BODIPY imaging; 240,000 tested, 0.4% active; AID 1656; inhibition, % at 6.5 µM;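 active means lipid droplet intensity inhibited by at least 50%, with more than 500 cells counted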
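Assay system: AML12 mouse liver cells | Compound dosing: One dose, 6.5 µM compound | Read-out basis: Droplet intensity reduction, % inhibition | Measured by: Fluorescence imaging, 20x objective, two fields per well | Schedule: Overnight treatment with compound plus oleate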
STAT1 inh – inhibitors of IFN-gamma induced STAT1 signaling; NIH 3T3 STAT1-luciferase reporter, luminescence; inhibition, % at 5.5 µM; 200,000 tested, 0.35% active; AID 920;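 active means inhibition above a set limit, the mean inhibition across all tested compounds plus 3 SD, cut at about 34% in these data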;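 further: 0% = IFN-gamma with DMSO and 100% = IFN-gamma with 300 µM nifuroxazide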
PPC-1 tox – kills PPC-1 cells. 1,200 tested, 50% active. PPC-1 viability, ATPlite luminescence, overnight. AID 1447. cytotoxicity, % at 5 µM. shares compounds with PPC-1+TRAIL kill;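 active means reconfirmed compounds whose average cytotoxicity reaches 50% or more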;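 further: 0% = DMSO-treated cells and 100% = wells holding medium but no cells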
* = called active by the depositor; x = no result shown.

SMILES	Platelet DG rel	H9c2 TAG inh	STAT3 blocker	PPC-1+TRAIL kill	Hep lipid drop	STAT1 inh	PPC-1 tox
O=C(N/N=C/c1ccccc1O)c1ccc2c(c1)OCO2	1	x	x	x	22	x	x
Cc1ccc(OCc2nnc(SCC(=O)NCc3ccccc3)n2C)cc1	-2	8	8	11	2	6	11
CCCc1ccc(C(=O)NC(=O)c2ccccc2O)cc1	-4	-2	x	61*	2	x	61*
Cc1ccc(NCc2ccccc2O)cc1	1	x	14	-3	-9	0	-7
COc1ccc(C(=O)Nc2ccc(Cc3ccncc3)cc2)cc1Br	-4	1	10	4	3	-11	20
Cc1ccc2c(c1)sc(=NC(=O)c1cccs1)n2C	13	0	88*	88*	18	81*	85*
CCN(CC)c1ccc(N=Cc2ccc(N(CC)CC)cc2O)cc1	1	x	11	13	-1	4	6
CC(C)(C)OC(=O)C[C@H]1C/C=C\C[C@H](CC(=O)N(CCO)Cc2ccccc2)C(=O)N2CCC[C@H]2COC1=O	x	-11	x	x	x	x	x
COC(=O)CSc1nc2cc(OC)ccc2cc1C#N	3	10	14	69*	x	-45	63*
Cc1cc(C(=O)CS(=O)(=O)c2ccc(F)cc2)cc(C)c1O	-8	x	x	x	7	x	x
Cc1cc2nc(-c3ccc(SCC(=O)N4CCOCC4)nc3)[nH]c2cc1C	-6	x	6	58*	-7	-24	58*
CC(C)NC(=O)C1(C)CCN1C(=O)c1cccn1C (stereo unspecified)	x	-3	x	x	x	x	x
COc1ccc2[nH]c(C(=O)O)c(CCC(=O)O)c2c1	-1	-19	-2	1	2	0	14
CCN(C1CCCCC1)S(=O)(=O)CCNC(=O)c1ccc(OC)cc1	x	10	x	x	x	x	x
S=C(Nc1ccc2c(c1)OCO2)N1CCN(Cc2ccco2)CC1	2	11	15	53*	0	7	56*
CC(C)(C)C(=O)Nc1ccc(N=Nc2ccccc2)cc1	9	1	88*	62*	-5	67*	68*
O=C(COC(=O)c1ccc(F)cc1F)NCc1ccc2c(c1)OCO2	x	-15	x	x	x	x	x
Cc1ccccc1N(CC(=O)N1CCN(Cc2ccccc2)CC1)S(C)(=O)=O	x	-9	x	x	x	x	x
Cc1cccc(C(=O)NNC2=CC(=O)CC(C)(C)C2)c1O	2	2	x	-4	5	x	x
CCc1nnc(NC(=O)CSc2nc3c(cc2C#N)CCC3)s1	0	-32	27	65*	4	-21	69*
COc1ccc(CCNC(=O)C2CCCN(S(=O)(=O)c3cccc4nonc34)C2)cc1OC (stereo unspecified)	13	7	1	-16	7	3	-7
O=S(=O)(NCCc1ccc(F)cc1)c1ccc(F)cc1Br	x	-5	x	x	x	x	x
COc1ccc(OCC(=O)N/N=C/C=C/c2ccccc2)cc1	-3	-14	4	39	-1	4	40
CC(C)C(=O)N1CCC1(C)C(=O)Nc1nc2ccccc2[nH]1 (stereo unspecified)	x	0	x	x	x	x	x
CSc1ncnc2c1ncn2CCCNC1CCN(Cc2ccccc2)CC1	x	13	x	x	x	x	x
SMILES	Platelet DG rel	H9c2 TAG inh	STAT3 blocker	PPC-1+TRAIL kill	Hep lipid drop	STAT1 inh	PPC-1 tox
CC1CCCN(c2ncnc3c2cnn3-c2ccccc2)C1 (stereo unspecified)	-5	-5	x	78*	-9	x	78*
Cc1ccc(CNc2nc3ccccc3s2)s1	5	-41	75*	75*	-3	51*	75*
CC(=O)Nc1ccc(NC(=O)Cn2cc3c(n2)CCCC3)cc1	0	-32	5	-5	1	-5	13
COc1ccc(OC)c(NC(=O)c2ccc(OCC(=O)N3CCOCC3)c(OC)c2)c1	2	0	x	x	x	x	x
Oc1c(N=Nc2ccccn2)ccc2ccccc12	42	70*	15	82*	x	-7	80*
COc1ccc([C@H]2C[C@@H](n3cc(-c4ccc(F)cc4)nn3)[C@H](O)CN2C(=O)C2CCCCC2)cc1	x	9	x	x	x	x	x
Cc1nc2ccccc2n1CC(O)COc1ccc(Br)cc1 (stereo unspecified)	1	-9	22	21	0	23	x
CCCOc1ccc(N2C(=O)C3C(C(C)C)NC4(C(=O)c5ccccc5C4=O)C3C2=O)cc1 (stereo unspecified)	-5	-4	18	0	2	4	6
Cc1c(/C=N/N=C2\CCC3C4CCc5cc(O)ccc5C4CCC23C)cnn1C (stereo unspecified)	12	x	5	20	1	2	x
Cc1cc(C(=O)CN2C(=O)C3CC=CCC3C2=O)c(C)n1-c1ccccc1 (stereo unspecified)	3	18	18	49	x	-43	53*
CCOc1ccc(-n2c(SC)nc3c(c2=O)SCC3)cc1	2	1	-3	-10	-1	5	-12
Nc1ccc(-c2nc3cc(N)ccc3s2)cc1	x	8	22	48	-6	1	54*
Cc1cc(=O)[nH]c(N/N=C/c2ccccc2C(F)(F)F)n1	-15	-24	14	18	12	-16	x
CC(C)C(Cl)=NOC(=O)Nc1ccc(S(N)(=O)=O)cc1	x	13	x	x	x	x	x
CCOC(=O)CSc1ccc(-c2nc3cc(C)c(C)cc3[nH]2)cn1	1	-10	15	37	x	-11	x
COCCNC(=O)C(OC(=O)c1ccco1)c1ccc(OC)cc1 (stereo unspecified)	x	-4	x	x	x	x	x
CCc1nc(CN2CCCC(C(=O)c3ccc4c5c(cccc35)CC4)C2)c(C)[nH]1 (stereo unspecified)	-1	23	14	13	-32	4	17
Cc1ccc2nc(-c3ccc(N)cc3)sc2c1	23	8	x	81*	4	x	82*
CC(C)(C)N(Cc1ccccc1)C(=O)COC(=O)c1ccc([N+](=O)[O-])o1	x	6	x	x	x	x	x
COc1ccc(-c2nnc(-c3cc4ccccc4oc3=O)o2)cc1	1	x	10	16	-2	-1	x
COCOc1ccc(-c2ncc(OCCN3CCCC3=O)nc2NC(=O)c2cc3ccccc3s2)cc1	x	4	x	x	x	x	x
O=C(CCOc1cccc(Br)c1)Nc1ccc(F)c(S(=O)(=O)N2CCOCC2)c1	x	-22	x	x	x	x	x
O=C(Nc1ccccc1F)c1ccc(CN2CCc3ccccc3C2)cc1	4	-9	x	x	4	x	x
N/C(=N\OC(=O)c1ccc(Cl)cc1Cl)c1ccccn1	56*	x	86*	90*	6	89*	89*
CCN(CCO)c1ccc(N=Nc2cc(C)[nH]n2)cc1	-9	-5	x	77*	-1	x	78*
